Results from ChEMBL document CHEMBL4627281, “A small molecule inhibitor of PCSK9 that antagonizes LDL receptor binding via interaction with a cryptic PCSK9 binding groove” (Bioorg Med Chem, 2020).
Active and inactive are the calls of the source. No cut-off for these calls is given here.

Biological target: PCSK9/LDLR (Homo sapiens, UniProt Q8NBP7)
Test: Inhibition of recombinant human His-tagged PCSK9 interaction with recombinant LDLR AB domain (unknown origin) measured after 3 hrs by horseradish peroxidase-coupled TMB substrate based spectrophotometry
Assay type: protein assay
Conditions: not given
Summary of the method: (§1)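 ELISA plates pre-coated with LDLR-EGF-AB domain. Compounds serially diluted from 10 mM DMSO stocks in reaction buffer, with 7 ng His-tagged human PCSK9 added, 3 h at room temperature with shaking. Binding detected with biotinylated anti-His antibody (1 h), then HRP-streptavidin (20 min), then substrate (15 min); absorbance read at 450/540 nm. IC50 taken from the % inhibition curve.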

PCSK9/LDLR, sequence (Q8NBP7 31-152 limits assumed): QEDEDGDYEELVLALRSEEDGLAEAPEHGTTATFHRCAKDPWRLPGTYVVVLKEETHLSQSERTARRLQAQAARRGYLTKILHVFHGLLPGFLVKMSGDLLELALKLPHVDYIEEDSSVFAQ
PCSK9/LDLR, sequence (Q8NBP7 153-692 limits assumed): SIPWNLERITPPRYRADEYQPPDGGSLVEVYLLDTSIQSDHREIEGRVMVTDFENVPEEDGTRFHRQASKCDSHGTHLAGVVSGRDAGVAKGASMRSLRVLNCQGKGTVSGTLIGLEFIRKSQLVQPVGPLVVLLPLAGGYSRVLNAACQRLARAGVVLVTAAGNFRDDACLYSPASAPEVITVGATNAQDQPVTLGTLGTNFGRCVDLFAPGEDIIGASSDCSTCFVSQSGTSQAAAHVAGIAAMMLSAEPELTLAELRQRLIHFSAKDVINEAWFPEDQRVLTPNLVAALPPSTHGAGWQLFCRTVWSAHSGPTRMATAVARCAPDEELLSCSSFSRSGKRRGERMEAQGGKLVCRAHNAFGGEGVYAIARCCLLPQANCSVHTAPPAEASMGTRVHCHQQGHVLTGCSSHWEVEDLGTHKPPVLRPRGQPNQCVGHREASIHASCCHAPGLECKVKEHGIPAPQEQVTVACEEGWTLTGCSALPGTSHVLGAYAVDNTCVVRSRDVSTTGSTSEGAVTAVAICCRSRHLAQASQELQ
PCSK9/LDLR, sequence (P01130 22-860 partner limits assumed): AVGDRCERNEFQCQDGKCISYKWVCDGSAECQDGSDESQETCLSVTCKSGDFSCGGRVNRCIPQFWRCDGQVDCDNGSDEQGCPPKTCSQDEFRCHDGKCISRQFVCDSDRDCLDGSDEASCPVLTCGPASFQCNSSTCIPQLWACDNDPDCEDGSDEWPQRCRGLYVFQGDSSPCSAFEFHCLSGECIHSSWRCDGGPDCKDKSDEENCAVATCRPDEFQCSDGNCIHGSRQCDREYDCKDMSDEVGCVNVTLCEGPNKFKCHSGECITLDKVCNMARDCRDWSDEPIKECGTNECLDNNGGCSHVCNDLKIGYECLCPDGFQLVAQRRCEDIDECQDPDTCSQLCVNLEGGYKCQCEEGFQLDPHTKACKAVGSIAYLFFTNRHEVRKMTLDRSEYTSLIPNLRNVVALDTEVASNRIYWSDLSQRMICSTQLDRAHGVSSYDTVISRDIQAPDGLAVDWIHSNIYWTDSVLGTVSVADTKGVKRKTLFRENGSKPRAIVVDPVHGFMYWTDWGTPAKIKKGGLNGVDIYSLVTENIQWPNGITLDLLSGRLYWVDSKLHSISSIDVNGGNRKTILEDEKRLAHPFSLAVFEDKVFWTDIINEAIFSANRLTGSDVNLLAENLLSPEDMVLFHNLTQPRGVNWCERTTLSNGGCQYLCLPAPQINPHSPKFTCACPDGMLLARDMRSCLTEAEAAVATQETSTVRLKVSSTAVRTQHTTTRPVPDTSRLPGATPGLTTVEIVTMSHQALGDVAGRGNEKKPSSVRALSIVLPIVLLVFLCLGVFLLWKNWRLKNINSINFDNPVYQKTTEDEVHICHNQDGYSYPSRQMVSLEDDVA

SMILES	IC50 [µM]
Cc1cn(-c2cc(NC(=O)c3ccc(C)c(Nc4nccc(-c5ccccc5)n4)c3)cc(C(F)(F)F)c2)cn1	8.4
Cc1cn(-c2cc(NC(=O)c3ccc(C)c(Oc4ccccc4)c3)cc(N3CCN(C)CC3)c2)cn1	0.759
Cc1cn(-c2cc(NC(=O)c3ccc(C)c(C(=O)c4cccc(C#N)c4)c3)cc(N3CCN(C)CC3)c2)cn1	2.13
CCCCc1cc(NC(=O)c2ccc(C)c(Nc3nccc(-c4ccccc4)n3)c2)cc(-n2cnc(C)c2)c1	7.41
Cc1cn(-c2cc(CN3CCN(C)CC3)cc(NC(=O)c3ccc(C)c(Nc4nccc(-c5ccccc5)n4)c3)c2)cn1	0.714

Biological target: Mast/stem cell growth factor receptor Kit (Homo sapiens, UniProt P10721)
Test: Inhibition of recombinant human N-terminal GST-tagged c-Kit (544 to end residues) expressed in baculovirus infected Sf21 insect cells using FAM-labelled P22 peptide as substrate preincubated for 10 mins followed by substrate addition and measured after 1 hr in presence of ATP by fluorescence assay
Conditions: not given

SMILES	IC50 [µM]
Cc1cn(-c2cc(NC(=O)c3ccc(C)c(Nc4nccc(-c5ccccc5)n4)c3)cc(C(F)(F)F)c2)cn1	0.592
Cc1cn(-c2cc(NC(=O)c3ccc(C)c(Oc4ccccc4)c3)cc(N3CCN(C)CC3)c2)cn1	> 10
Cc1cn(-c2cc(NC(=O)c3ccc(C)c(C(=O)c4cccc(C#N)c4)c3)cc(N3CCN(C)CC3)c2)cn1	> 10
CCCCc1cc(NC(=O)c2ccc(C)c(Nc3nccc(-c4ccccc4)n3)c2)cc(-n2cnc(C)c2)c1	0.302
Cc1cn(-c2cc(CN3CCN(C)CC3)cc(NC(=O)c3ccc(C)c(Nc4nccc(-c5ccccc5)n4)c3)c2)cn1	2.57

Biological target: Tyrosine-protein kinase ABL1 (Homo sapiens, UniProt P00519)
Sequence (P00519 whole entry, the tested form may be a part): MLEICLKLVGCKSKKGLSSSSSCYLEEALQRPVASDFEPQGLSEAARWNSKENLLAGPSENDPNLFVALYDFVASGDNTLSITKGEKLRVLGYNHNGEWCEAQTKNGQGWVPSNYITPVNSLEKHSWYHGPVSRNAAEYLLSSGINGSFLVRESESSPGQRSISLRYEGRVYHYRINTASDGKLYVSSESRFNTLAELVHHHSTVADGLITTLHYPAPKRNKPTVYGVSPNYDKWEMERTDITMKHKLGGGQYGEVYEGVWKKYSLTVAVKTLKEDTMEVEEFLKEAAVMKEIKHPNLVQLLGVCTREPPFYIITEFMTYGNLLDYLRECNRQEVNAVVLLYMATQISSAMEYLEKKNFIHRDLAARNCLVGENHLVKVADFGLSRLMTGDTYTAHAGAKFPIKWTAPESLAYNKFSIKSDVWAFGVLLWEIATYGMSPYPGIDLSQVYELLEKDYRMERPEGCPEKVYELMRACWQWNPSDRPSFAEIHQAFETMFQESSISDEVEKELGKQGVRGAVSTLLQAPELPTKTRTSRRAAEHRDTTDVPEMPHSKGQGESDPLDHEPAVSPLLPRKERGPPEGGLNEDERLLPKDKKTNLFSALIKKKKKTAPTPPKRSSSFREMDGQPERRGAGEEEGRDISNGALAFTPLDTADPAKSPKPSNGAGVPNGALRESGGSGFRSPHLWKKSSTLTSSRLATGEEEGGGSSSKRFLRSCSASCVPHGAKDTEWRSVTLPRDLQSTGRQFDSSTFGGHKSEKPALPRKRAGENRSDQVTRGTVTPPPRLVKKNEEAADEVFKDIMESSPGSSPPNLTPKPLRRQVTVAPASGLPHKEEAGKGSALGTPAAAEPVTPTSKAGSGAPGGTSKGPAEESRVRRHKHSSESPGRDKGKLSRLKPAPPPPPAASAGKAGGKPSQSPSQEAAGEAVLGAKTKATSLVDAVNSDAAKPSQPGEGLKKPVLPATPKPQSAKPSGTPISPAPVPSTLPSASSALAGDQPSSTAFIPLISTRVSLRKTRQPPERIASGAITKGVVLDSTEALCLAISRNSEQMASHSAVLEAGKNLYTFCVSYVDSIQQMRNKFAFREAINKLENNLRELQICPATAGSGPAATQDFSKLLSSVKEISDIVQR
Test: (§2) Inhibition of recombinant human N-terminal His-tagged Abl (2 to 1130 residues) expressed in baculovirus expression system using FAM-labelled P2 peptide as substrate preincubated for 10 mins followed by substrate addition and measured after 1 hr in presence of ATP by fluorescence assay
Conditions: not given

SMILES	IC50 [µM]
Cc1cn(-c2cc(NC(=O)c3ccc(C)c(Oc4ccccc4)c3)cc(N3CCN(C)CC3)c2)cn1	> 10
Cc1cn(-c2cc(NC(=O)c3ccc(C)c(C(=O)c4cccc(C#N)c4)c3)cc(N3CCN(C)CC3)c2)cn1	> 10
Cc1cn(-c2cc(CN3CCN(C)CC3)cc(NC(=O)c3ccc(C)c(Nc4nccc(-c5ccccc5)n4)c3)c2)cn1	> 10

Biological target: Platelet-derived growth factor receptor beta (Homo sapiens, UniProt P09619)
Sequence (P09619 whole entry, the tested form may be a part): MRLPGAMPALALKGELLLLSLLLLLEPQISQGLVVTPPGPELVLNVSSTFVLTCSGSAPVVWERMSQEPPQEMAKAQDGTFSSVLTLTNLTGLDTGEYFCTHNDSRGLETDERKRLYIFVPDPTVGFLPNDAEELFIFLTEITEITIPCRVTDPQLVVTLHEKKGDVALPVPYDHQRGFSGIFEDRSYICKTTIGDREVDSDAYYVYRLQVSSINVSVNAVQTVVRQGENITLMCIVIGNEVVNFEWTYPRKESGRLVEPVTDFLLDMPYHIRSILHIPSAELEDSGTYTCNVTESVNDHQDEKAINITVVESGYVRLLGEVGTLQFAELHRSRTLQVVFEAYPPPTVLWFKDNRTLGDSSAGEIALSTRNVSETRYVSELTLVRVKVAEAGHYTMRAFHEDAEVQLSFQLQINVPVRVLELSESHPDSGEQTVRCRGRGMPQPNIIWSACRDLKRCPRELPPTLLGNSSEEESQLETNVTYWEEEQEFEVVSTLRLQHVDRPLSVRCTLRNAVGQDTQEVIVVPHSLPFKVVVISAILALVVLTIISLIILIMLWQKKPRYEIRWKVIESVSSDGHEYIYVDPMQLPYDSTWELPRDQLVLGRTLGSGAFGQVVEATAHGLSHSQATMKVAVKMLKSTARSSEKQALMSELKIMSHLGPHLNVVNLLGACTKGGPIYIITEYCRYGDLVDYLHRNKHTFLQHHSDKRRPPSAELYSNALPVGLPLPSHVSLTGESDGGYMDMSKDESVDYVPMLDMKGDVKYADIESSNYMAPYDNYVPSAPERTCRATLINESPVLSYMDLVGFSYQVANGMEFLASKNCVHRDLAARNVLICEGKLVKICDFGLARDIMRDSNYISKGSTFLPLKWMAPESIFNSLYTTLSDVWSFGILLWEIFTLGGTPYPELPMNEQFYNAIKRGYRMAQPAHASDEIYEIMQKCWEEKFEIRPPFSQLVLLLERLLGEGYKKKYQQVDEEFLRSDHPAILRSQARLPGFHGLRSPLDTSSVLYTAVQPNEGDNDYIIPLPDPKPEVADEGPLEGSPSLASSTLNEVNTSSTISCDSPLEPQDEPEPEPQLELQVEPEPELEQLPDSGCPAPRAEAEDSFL
Test: as §2, with “GST-tagged PDGFRbeta cytoplasmic domain (557” for “His-tagged Abl (2”, “1106” for “1130”, “P22” for “P2”
Conditions: not given

SMILES	IC50 [µM]
Cc1cn(-c2cc(NC(=O)c3ccc(C)c(Nc4nccc(-c5ccccc5)n4)c3)cc(C(F)(F)F)c2)cn1	2.48
Cc1cn(-c2cc(NC(=O)c3ccc(C)c(Oc4ccccc4)c3)cc(N3CCN(C)CC3)c2)cn1	7.66
Cc1cn(-c2cc(NC(=O)c3ccc(C)c(C(=O)c4cccc(C#N)c4)c3)cc(N3CCN(C)CC3)c2)cn1	> 10
CCCCc1cc(NC(=O)c2ccc(C)c(Nc3nccc(-c4ccccc4)n3)c2)cc(-n2cnc(C)c2)c1	> 10
Cc1cn(-c2cc(CN3CCN(C)CC3)cc(NC(=O)c3ccc(C)c(Nc4nccc(-c5ccccc5)n4)c3)c2)cn1	5.42

Biological target: Proto-oncogene tyrosine-protein kinase Src (Homo sapiens, UniProt P12931)
Sequence (P12931 2-536 limits assumed): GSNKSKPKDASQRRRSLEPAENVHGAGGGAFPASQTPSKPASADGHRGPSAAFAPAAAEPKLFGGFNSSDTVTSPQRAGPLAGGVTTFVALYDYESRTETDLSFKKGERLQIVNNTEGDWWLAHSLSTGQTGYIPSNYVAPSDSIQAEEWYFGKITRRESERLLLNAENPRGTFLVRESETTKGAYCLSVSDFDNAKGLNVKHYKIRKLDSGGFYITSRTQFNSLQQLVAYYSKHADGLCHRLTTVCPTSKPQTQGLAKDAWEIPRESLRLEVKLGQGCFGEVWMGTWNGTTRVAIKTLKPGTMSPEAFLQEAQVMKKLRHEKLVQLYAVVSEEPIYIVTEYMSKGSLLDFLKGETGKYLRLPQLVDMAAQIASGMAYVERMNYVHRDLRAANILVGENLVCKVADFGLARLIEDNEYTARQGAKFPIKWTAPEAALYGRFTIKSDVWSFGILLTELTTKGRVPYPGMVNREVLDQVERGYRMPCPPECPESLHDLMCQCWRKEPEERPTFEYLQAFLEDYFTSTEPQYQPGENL
Test: Inhibition of recombinant human full-length N-terminal GST-tagged SRC (1 to 536 residues) expressed in baculovirus expression system using FAM-labelled P4 peptide as substrate preincubated for 10 mins followed by substrate addition and measured after 1 hr in presence of ATP by fluorescence assay
Conditions: not given

SMILES	IC50 [µM]
Cc1cn(-c2cc(NC(=O)c3ccc(C)c(Nc4nccc(-c5ccccc5)n4)c3)cc(C(F)(F)F)c2)cn1	> 10
Cc1cn(-c2cc(NC(=O)c3ccc(C)c(Oc4ccccc4)c3)cc(N3CCN(C)CC3)c2)cn1	> 10
Cc1cn(-c2cc(NC(=O)c3ccc(C)c(C(=O)c4cccc(C#N)c4)c3)cc(N3CCN(C)CC3)c2)cn1	> 10
CCCCc1cc(NC(=O)c2ccc(C)c(Nc3nccc(-c4ccccc4)n3)c2)cc(-n2cnc(C)c2)c1	> 10
Cc1cn(-c2cc(CN3CCN(C)CC3)cc(NC(=O)c3ccc(C)c(Nc4nccc(-c5ccccc5)n4)c3)c2)cn1	> 10

System: PCSK9/LDLR (Homo sapiens), Q8NBP7+P01130 [D374Y]
Test: Inhibition of PCSK9 D374Y mutant (unknown origin) and LDLR protein-protein interaction in human HepG2 cells assessed as increase in Bodipy FL-labelled LDL uptake at 0.1 or 1 uM preincubated for 16 hrs followed by Bodipy FL-labelled LDL addition and measured after 4 hrs by fluorescence assay
Assay type: cell-based
Conditions: not given
Summary of the method: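 HepG2 cells seeded at 2 × 10^5 cells/mL and attached overnight, then incubated 16 h with PCSK9-D374Y (2 μg/mL) plus compound (0.1 or 1 µM). Medium replaced with 10 μg/mL Bodipy FL LDL for 4 h. Cells washed with warm PBS; fluorescence read at ex 485/em 530 nm. Mean ± S.D.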

SMILES	inhibition
Cc1cn(-c2cc(NC(=O)c3ccc(C)c(Oc4ccccc4)c3)cc(N3CCN(C)CC3)c2)cn1	inactive

System: not listed separately
Test: Clearance in CD1 mouse at 0.4 mg/kg, iv administered as cassette dose measured upto 24 hrs by LC-MS/MS analysis
Assay type: ADME, organism-based
Conditions: in vivo
Summary of the method: (§3)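 Male CD1 mice (second cassette 28–29 g, 7–8 weeks) given one IV 5-in-1 cassette at 0.4 mg/kg per compound in 5% DMAC/5% Solutol HS15/90% saline. Blood (~20 µL) into K2EDTA from the facial vein at 0.083–24 h, terminal bleed by cardiac puncture under isoflurane. Blood diluted with deionised water, stored at −80 °C, analysed by positive-ESI mass spectrometry.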

SMILES	clearance [mL/min/kg]
Cc1cn(-c2cc(NC(=O)c3ccc(C)c(Oc4ccccc4)c3)cc(N3CCN(C)CC3)c2)cn1	17.5
Cc1cn(-c2cc(NC(=O)c3ccc(C)c(C(=O)c4cccc(C#N)c4)c3)cc(N3CCN(C)CC3)c2)cn1	81
Cc1cn(-c2cc(CN3CCN(C)CC3)cc(NC(=O)c3ccc(C)c(Nc4nccc(-c5ccccc5)n4)c3)c2)cn1	35.7

System: not listed separately
Test: Volume of distribution at steady state in CD1 mouse at 0.4 mg/kg, iv administered as cassette dose measured upto 24 hrs by LC-MS/MS analysis
Assay type: ADME, organism-based
Conditions: in vivo, read-out: Vdss
Summary of the method: as §3

SMILES	Vd [L/kg]
Cc1cn(-c2cc(NC(=O)c3ccc(C)c(Oc4ccccc4)c3)cc(N3CCN(C)CC3)c2)cn1	9.26
Cc1cn(-c2cc(NC(=O)c3ccc(C)c(C(=O)c4cccc(C#N)c4)c3)cc(N3CCN(C)CC3)c2)cn1	4.7
Cc1cn(-c2cc(CN3CCN(C)CC3)cc(NC(=O)c3ccc(C)c(Nc4nccc(-c5ccccc5)n4)c3)c2)cn1	5.65

System: not listed separately
Test: Terminal half life in CD1 mouse at 0.4 mg/kg, iv administered as cassette dose measured upto 24 hrs by LC-MS/MS analysis
Assay type: ADME, organism-based
Conditions: in vivo, read-out: beta t1/2 (converted)
Summary of the method: as §3

SMILES	half-life [h]
Cc1cn(-c2cc(NC(=O)c3ccc(C)c(Oc4ccccc4)c3)cc(N3CCN(C)CC3)c2)cn1	7.36
Cc1cn(-c2cc(NC(=O)c3ccc(C)c(C(=O)c4cccc(C#N)c4)c3)cc(N3CCN(C)CC3)c2)cn1	1.09
Cc1cn(-c2cc(CN3CCN(C)CC3)cc(NC(=O)c3ccc(C)c(Nc4nccc(-c5ccccc5)n4)c3)c2)cn1	3.29

System: not listed separately
Test: AUClast in CD1 mouse at 0.4 mg/kg, iv administered as cassette dose measured upto 24 hrs by LC-MS/MS analysis
Assay type: ADME, organism-based
Set-up: time < 24 hr, dose 0.4 mg/kg, route intravenous
Conditions: in vivo
Summary of the method: as §3

SMILES	AUC(0-t) at 24 h [ng·h/mL]
Cc1cn(-c2cc(NC(=O)c3ccc(C)c(Oc4ccccc4)c3)cc(N3CCN(C)CC3)c2)cn1	338
Cc1cn(-c2cc(NC(=O)c3ccc(C)c(C(=O)c4cccc(C#N)c4)c3)cc(N3CCN(C)CC3)c2)cn1	78
Cc1cn(-c2cc(CN3CCN(C)CC3)cc(NC(=O)c3ccc(C)c(Nc4nccc(-c5ccccc5)n4)c3)c2)cn1	166

System: not listed separately
Test: AUCinfinity in CD1 mouse at 0.4 mg/kg, iv administered as cassette dose measured upto 24 hrs by LC-MS/MS analysis
Assay type: ADME, organism-based
Set-up: dose 0.4 mg/kg, route intravenous, time infinity
Conditions: in vivo
Summary of the method: as §3

SMILES	AUC(0-inf) [ng·h/mL]
Cc1cn(-c2cc(NC(=O)c3ccc(C)c(Oc4ccccc4)c3)cc(N3CCN(C)CC3)c2)cn1	384
Cc1cn(-c2cc(NC(=O)c3ccc(C)c(C(=O)c4cccc(C#N)c4)c3)cc(N3CCN(C)CC3)c2)cn1	83
Cc1cn(-c2cc(CN3CCN(C)CC3)cc(NC(=O)c3ccc(C)c(Nc4nccc(-c5ccccc5)n4)c3)c2)cn1	187

System: not listed separately
Test: Mean residence time (0 to infinity) in CD1 mouse at 0.4 mg/kg, iv administered as cassette dose measured upto 24 hrs by LC-MS analysis
Assay type: ADME, organism-based
Conditions: in vivo
Summary of the method: as §3

SMILES	MRT inf [h]
Cc1cn(-c2cc(NC(=O)c3ccc(C)c(Oc4ccccc4)c3)cc(N3CCN(C)CC3)c2)cn1	8.98
Cc1cn(-c2cc(NC(=O)c3ccc(C)c(C(=O)c4cccc(C#N)c4)c3)cc(N3CCN(C)CC3)c2)cn1	0.96
Cc1cn(-c2cc(CN3CCN(C)CC3)cc(NC(=O)c3ccc(C)c(Nc4nccc(-c5ccccc5)n4)c3)c2)cn1	2.66

Biological target: PCSK9/LDLR (Homo sapiens) (UniProt Q8NBP7+P01130)
Test: Inhibition of recombinant human His-tagged PCSK9 interaction with recombinant LDLR AB domain (unknown origin) at higher concentration measured after 3 hrs by horseradish peroxidase-coupled TMB substrate based spectrophotometry relative to control
Assay type: protein assay
Conditions: not given
Summary of the method: as §1

SMILES	Imax [%]
Cc1cn(-c2cc(NC(=O)c3ccc(C)c(Oc4ccccc4)c3)cc(N3CCN(C)CC3)c2)cn1	20
